Measured values from article PMC5829012 (Biochemistry, 2018).
Entries after “also recorded” stand apart in the source; their conditions may differ. Where two headings read alike, the source gives them in different places. Blank lines part the entries; values can stand above or below the compound they belong to.

Tests used:
[1] = molecular target: T1, Aβ42-fibrinogen interaction (Homo sapiens, UniProt P05067); test: AlphaLISA of the Aβ42-fibrinogen interaction; format: binding; conditions: triplicate
How it was run: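 Test compound (0.1–100 μM) incubated 30 min at RT with 10 nM biotinylated Aβ42 and 1 nM fibrinogen in 25 mM Tris-HCl pH 7.4, 150 mM NaCl, 0.05% Tween-20, 0.1% BSA. Anti-fibrinogen antibody, 20 μg/ml streptavidin donor and protein A acceptor beads added for 90 min at RT. Triplicate runs; IC50 from sigmoidal dose-response fit with 95% CI.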

Aβ aggregation = conditions: cited from earlier work
AD mouse models = conditions: cited from earlier work
[2] = molecular target: T1, Aβ42-fibrinogen interaction; conditions: positive control; cited from earlier work
Aβ42 = conditions: surface plasmon resonance; cited from earlier work
Aβ42 aggregation = Aβ42 aggregation (Homo sapiens, UniProt P05067); test: Aβ42 aggregation kinetics by ThT fluorescence; format: biochemical; conditions: Aβ42 12.5 μM; compound 48 μM; 37°C, 26 hrs
How it was run: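 HFIP-monomerized Aβ42 was dissolved in DMSO by sonication, diluted in 20 mM HEPES pH 7.4/140 mM NaCl, spun 10 min at 4°C and kept on ice for ≤30 min. Wells were DMSO-matched; buffer ± compound served as controls. ThT was 33 μM final; plates shaken at 25 rpm, 37°C. Fluorescence (ex 440/em 480 nm) was read hourly. Triplicate.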

[3] = system: fibrin clot formation from fibrinogen with or without Aβ42 oligomers; test: In vitro clotting; format: biochemical, human; conditions: compound 20 μM; fibrinogen 1.5 μM; thrombin; 450 nm
How it was run: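 Purified human fibrinogen (1.5 μM) was preincubated with test compound (20 μM) or 0.4% DMSO vehicle, with or without Aβ42 oligomers (3 μM). Oligomers were made from HFIP-monomerized films: sonicated in DMSO, agitated overnight at 4°C, spun at 20,000 x g, and quantified by BCA. Clotting was started with thrombin (0.5 U/mL) and CaCl₂ (5 mM) in 20 mM HEPES pH 7.4, 137 mM NaCl at RT. A450 turbidity was followed over time, in triplicate.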

[4] = system: Aβ42-induced activation of the FXII-mediated contact system; test: Kallikrein activity assay; format: biochemical, human; conditions: DXS 0.1 μg/ml
How it was run: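 Aβ42 oligomers (overnight 4°C in HEPES buffer, 1 μM final) ± test compound (40 μM) shaken 30 min at RT in 20 mM HEPES pH 7.4/140 mM NaCl. Human FXII and plasma prekallikrein added (10 nM each), then S-2302 (0.67 mM final). A405 read at RT; rate over 30 min as mU/min. DXS 0.1 µg/ml ± test compound as positive control; triplicate.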

[5] = read-out: AlphaLISA (IC50), known Aβ aggregation inhibitors (Table 1), 10 nM biotinylated Aβ42, 1 nM fibrinogen

T1 sequence (P05067 672-713 limits assumed): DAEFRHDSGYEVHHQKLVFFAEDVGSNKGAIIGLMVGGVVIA
Aβ42 aggregation, sequence (P05067 672-713 limits assumed): as above

IC50 [1, 5]: 43.2 µM
Compound: O=C1NC(=O)c2cc(Nc3ccccc3)c(Nc3ccccc3)cc21 [4,5-Dianilino Pthalimide (DAPH), 4,5-Dianilino Pthalimide]

IC50 [1, 5]: > 100 µM
Compound: Oc1cccc(Nc2ccc(Nc3cccc(O)c3)nn2)c1 [RS-0406]
inhibition of Aβ aggregation and its toxicity (Aβ aggregation): strongly inhibit

Compound: CN(C)CCN(Cc1ccccc1)C(=O)c1cc(-c2ccc(F)cc2)n2nc(C(C)(C)C)cc2n1 [RU-505]
cognitive impairment (AD mouse models): lessened the severity | cortical inflammation (AD mouse models): reduced | vascular Aβ deposition (AD mouse models): reduced | inhibition of the Aβ42-fibrinogen interaction [2]: known inhibitor of the Aβ42-fibrinogen interaction

IC50 ([1]; RHS analogs of SEN1269 (Table 2), AlphaLISA): 17.8 µM | IC50 [1, 5]: 17.8 µM | Aβ42 aggregation (ThT fluorescence) (Aβ42 aggregation): effectively inhibited Aβ42 aggregation
Compound: CN(C)c1cccc(Oc2cnc(Nc3cccc(O)c3)nc2)c1 [SEN1269]
inhibition of Aβ aggregation / β-pleated sheet assembly and toxicity (Aβ aggregation): potent Aβ aggregation inhibitor; also recorded: block | binding to Aβ42 (Aβ42): binds to Aβ42; also recorded: shown to bind Aβ42 | turbidity of the normal fibrin clot formed in the absence of Aβ42 [3]: further decreased the turbidity

Compound: Dextran sulfate
kallikrein activity (positive control) [4]: high kallikrein activity

Compound: Tanshinone
inhibition of Aβ aggregation and its toxicity (Aβ aggregation): strongly inhibit | IC50 [1, 5]: > 100 µM
